Measurements: ChEMBL document CHEMBL1833904, “Antiplasmodial and antiproliferative pseudoguaianolides of Athroisma proteiforme from the Madagascar Dry Forest” (J Nat Prod, 2011)

Columns and labels:
A2780 = assay: Antiproliferative activity against human A2780 cells; type: cell-based
Plasmodium falciparum [1] = assay: Antiplasmodial activity against chloroquine-resistant Plasmodium falciparum Dd2 after 72 hrs by SYBR green 1 dye based fluorometric method; type: functional, organism-based; conditions: Dd2, 72 h
Outline: (§1)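 Sorbitol-synchronised ring-stage cultures (>95% rings), final 1% hematocrit and 0.5% parasitemia, added to prewarmed wells holding sample diluted in complete medium from DMSO stock. Incubated 72 h at 37 °C under 90% N, 5% O2, 5% CO2. SYBR Green I added, 1 h at 37 °C, fluorescence ex 490/em 530 nm. Triplicate IC50s averaged (±S.E.M.); chloroquine positive control.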

Plasmodium falciparum [2] = assay: Antiplasmodial activity against chloroquine-sensitive Plasmodium falciparum HB3 after 72 hrs SYBR green 1 dye based by fluorometric method; type: functional, organism-based; conditions: HB3, 72 h; outline: as §1
Plasmodium falciparum [3] = assay: Resistance factor, ratio of IC50 for chloroquine-resistant Plasmodium falciparum Dd2 to IC50 for chloroquine-sensitive Plasmodium falciparum HB3; type: functional

| Structure (SMILES) | IC50 (A2780) | IC50 (Plasmodium falciparum [1]) | IC50 (Plasmodium falciparum [2]) | Ratio IC50 (Plasmodium falciparum [3]) |
| --- | --- | --- | --- | --- |
| C=C1C(=O)O[C@@H]2[C@@H](C)[C@@H]3C=CC(=O)[C@@]3(C)[C@@H](OC(=O)/C(C)=C\C)[C@H]1[C@H]2OC(=O)CC(C)(C)O (relative stereo) | 570 nM | – | – | – |
| C=C1C(=O)O[C@@H]2[C@@H](C)[C@@H]3C=CC(=O)[C@@]3(C)[C@@H](OC(=O)/C=C(\C)CC)[C@H]1[C@H]2OC(=O)CC(C)(O)CC (relative stereo) | 1900 nM | – | – | – |
| C=C1C(=O)O[C@H]2C[C@@H](C)[C@@H]3[C@@H](OC(=O)C(C)C)C[C@@H](OC(C)=O)[C@@]3(C)[C@@H](OC(C)=O)[C@H]12 [ATHROLIDE A] | 2100 nM | 32700 nM | 34300 nM | 1 |
| C=C1C(=O)O[C@H]2C[C@@H](C)[C@@H]3[C@@H](OC(=O)C(C)C)C[C@@H](OC(C)=O)[C@@]3(C)[C@H](O)[C@H]12 [ATHROLIDE B] | 2500 nM | – | – | – |

Molecules with a lower IC50 (A2780), results first:

| IC50 (A2780) | Structure (SMILES) | IC50 (Plasmodium falciparum [1]) | IC50 (Plasmodium falciparum [2]) | Ratio IC50 (Plasmodium falciparum [3]) |
| --- | --- | --- | --- | --- |
| 17 nM | CC(=O)O[C@H]1C(=O)[C@@]2(C)[C@H]([C@H](OC(=O)c3ccccc3)[C@]3(O)C[C@H](OC(=O)[C@H](O)[C@@H](NC(=O)c4ccccc4)c4ccccc4)C(C)=C1C3(C)C)[C@]1(OC(C)=O)CO[C@@H]1C[C@@H]2O [PACLITAXEL] | – | – | – |
| 380 nM | C=C1C(=O)O[C@@H]2[C@@H](C)[C@@H]3C=CC(=O)[C@@]3(C)[C@@H](OC(=O)/C(C)=C\C)[C@H]1[C@H]2OC(=O)CC(C)(O)CC (relative stereo) | – | – | – |
